Assay results as given in ChEMBL document CHEMBL1641513, “Synthesis of sugars embodying conjugated carbonyl systems and related triazole derivatives from carboxymethyl glycoside lactones. Evaluation of their antimicrobial activity and toxicity” (Bioorg Med Chem, 2011).
≈ marks a conversion by molar mass, not a printed value. Where “and” joins values, the source holds several entries; their conditions need not be identical. Equal entries are not always repeated.

Legend:
[1] = Cytotoxicity against […] HII4E cells after 48 hrs by MTT assay; type: cell-based
Summary of the method: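 Adherent […] hepatoma cells attached 24 h in 96-well plates, then exposed to compound 24 h. H2O2 positive control, DMSO negative control. At 48 h of culture, MTT added (0.5 mg/mL final) for 3 h. Cells washed, formazan dissolved in DMSO with 20 min shaking at room temperature. Absorbance read at 550 nm, 620 nm reference.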

Staphylococcus aureus = test: Antibacterial activity against Staphylococcus aureus ATCC 6538 after 24 hrs by paper disk diffusion assay; type: functional
Summary of the method: (§1)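 Disk diffusion per CLSI. Overnight bacterial cultures spread on nutrient agar. 6.4 mm paper disks each loaded with 300 μg substance in 15 μL DMSO. Chloramphenicol positive control, DMSO negative control. Incubated 37 °C, 24 h. Nearest inhibition-zone diameter measured, averaged over two replicates. Scored –(<12 mm) to +++++ (≥26 mm).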

Salmonella enteritidis = test: Antibacterial activity against Salmonella enteritidis ATCC 13076 after 24 hrs by paper disk diffusion assay; type: functional, Salmonella enterica subsp. enterica serovar Enteritidis; summary of the method: as §1
[2] = Antifungal activity against Penicillium aurantiogriseum ATCC 16025 after 24 to 48 hrs by paper disk diffusion assay; type: functional
Summary of the method: (§2)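 Fungal disk diffusion per CLSI. Overnight cultures spread on potato dextrose agar. 6.4 mm paper disks each loaded with 300 μg substance in 15 μL DMSO. Actidione and amphotericin B positive controls, DMSO negative control. Incubated 25 °C for 24–48 h. Inhibition-zone diameter averaged over two replicates, scored by diameter ranges.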

Enterococcus faecalis = test: Antibacterial activity against Enterococcus faecalis ATCC 7080 after 24 hrs by paper disk diffusion assay; type: functional; summary of the method: as §1
Bacillus cereus = test: Antibacterial activity against Bacillus cereus ATCC 11778 after 24 hrs by paper disk diffusion assay; type: functional; summary of the method: as §1
Listeria monocytogenes = test: Antibacterial activity against Listeria monocytogenes ATCC 19115 after 24 hrs by paper disk diffusion assay; type: functional
Summary of the method: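 Disk diffusion per CLSI, overnight culture spread on tryptone soya agar. 6.4 mm paper disks each loaded with 300 μg substance in 15 μL DMSO. Chloramphenicol positive control, DMSO negative control. Incubated 37 °C, 24 h. Inhibition-zone diameter measured, averaged over two replicates, and scored by diameter ranges.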

Aspergillus niger = test: Antifungal activity against Aspergillus niger ATCC 16404 after 24 to 48 hrs by paper disk diffusion assay; type: functional; summary of the method: as §2
Bacillus subtilis = test: Antibacterial activity against Bacillus subtilis ATCC 6633 after 24 hrs by paper disk diffusion assay; type: functional; summary of the method: as §1

CCOC(=O)/C=C1\C(OC(C)=O)=C[C@@H](COC(C)=O)O[C@@H]1OCC(=O)NCc1ccccc1
IC50 [1]: 128 µg/mL (≈ 277 µM) | diameter of the inhibition zone (DIZ) (Staphylococcus aureus): <12 mm | diameter of the inhibition zone (DIZ) (Salmonella enteritidis): <12 mm | inhibition zone (IZ) [2]: 12 mm | diameter of the inhibition zone (DIZ) (Enterococcus faecalis): 24 mm | inhibition zone (IZ) (Enterococcus faecalis): 24 mm | diameter of the inhibition zone (DIZ) (Bacillus cereus): <12 mm | diameter of the inhibition zone (DIZ) (Listeria monocytogenes): <12 mm | diameter of the inhibition zone (DIZ) (Aspergillus niger): <12 mm | diameter of the inhibition zone (DIZ) (Bacillus subtilis): <12 mm

C[C@@H]1C[C@@H]([C@H](O)CC2CC(=O)NC(=O)C2)C(=O)[C@@H](C)C1 [CYCLOHEXIMIDE]
inhibition zone (IZ) [2]: > 26 mm and 26 mm | diameter of the inhibition zone (DIZ) (Aspergillus niger): 43 mm | inhibition zone (IZ) (Aspergillus niger): >=26 mm

O=C(CO[C@H]1O[C@H](CO)[C@H](O)[C@H](O)[C@H]1O)NCc1cn(Cc2ccccc2)nn1
IC50 [1]: 617 µg/mL (≈ 1510 µM)

CC(=O)OC[C@@H]1C=C(OC(C)=O)C(=O)[C@@H](OCC(=O)NCc2cn(Cc3ccccc3)nn2)O1
IC50 [1]: 10300 µg/mL (≈ 21800 µM)

C#CCNC(=O)CO[C@H]1O[C@H](COC(C)=O)C=C(OC(C)=O)C1=O
IC50 [1]: 282 µg/mL (≈ 831 µM)

CC(=O)OC[C@H]1O[C@H](OCC(=O)NCc2cn(Cc3ccccc3)nn2)[C@H](O)[C@@H](OC(C)=O)[C@H]1OC(C)=O
IC50 [1]: 879 µg/mL (≈ 1640 µM)

CCCCCCCCCCCCNC(=O)CO[C@@H]1O[C@H](COC(C)=O)C=C(OC(C)=O)C1=O
IC50 [1]: 45 µg/mL (≈ 95.8 µM) | diameter of the inhibition zone (DIZ) (Staphylococcus aureus): 13 mm | inhibition zone (IZ) (Staphylococcus aureus): 13 mm | diameter of the inhibition zone (DIZ) (Salmonella enteritidis): 14 mm | inhibition zone (IZ) (Salmonella enteritidis): 14 mm | inhibition zone (IZ) [2]: > 26 mm and 33 mm | diameter of the inhibition zone (DIZ) (Enterococcus faecalis): <12 mm | diameter of the inhibition zone (DIZ) (Bacillus cereus): 16 mm | inhibition zone (IZ) (Bacillus cereus): 14 mm | diameter of the inhibition zone (DIZ) (Listeria monocytogenes): 14 mm | inhibition zone (IZ) (Listeria monocytogenes): 14 mm | diameter of the inhibition zone (DIZ) (Aspergillus niger): 40 mm | inhibition zone (IZ) (Aspergillus niger): >=26 mm | diameter of the inhibition zone (DIZ) (Bacillus subtilis): 21 mm | inhibition zone (IZ) (Bacillus subtilis): 18 mm

CC(=O)OC[C@@H]1C=C(OC(C)=O)C(=O)[C@@H](OCC(=O)NCc2ccccc2)O1
IC50 [1]: 163 µg/mL (≈ 416 µM)

C=CCCCCn1cc(CNC(=O)CO[C@H]2O[C@H](CO)[C@H](O)[C@H](O)[C@H]2O)nn1
IC50 [1]: 394 µg/mL (≈ 984 µM)

O=C(N[C@H](CO)[C@H](O)c1ccc([N+](=O)[O-])cc1)C(Cl)Cl [CHLORAMPHENICOL]
diameter of the inhibition zone (DIZ) (Staphylococcus aureus): 36 mm | inhibition zone (IZ) (Staphylococcus aureus): >=26 mm | diameter of the inhibition zone (DIZ) (Salmonella enteritidis): 41 mm | inhibition zone (IZ) (Salmonella enteritidis): >=26 mm | diameter of the inhibition zone (DIZ) (Enterococcus faecalis): 37 mm | inhibition zone (IZ) (Enterococcus faecalis): >=26 mm | diameter of the inhibition zone (DIZ) (Bacillus cereus): 31 mm | inhibition zone (IZ) (Bacillus cereus): >=26 mm | diameter of the inhibition zone (DIZ) (Listeria monocytogenes): 33 mm | inhibition zone (IZ) (Listeria monocytogenes): >=26 mm | diameter of the inhibition zone (DIZ) (Bacillus subtilis): 40 mm | inhibition zone (IZ) (Bacillus subtilis): >=26 mm

CCOC(=O)/C=C1\C(OC(C)=O)=C[C@@H](COC(C)=O)O[C@@H]1OCC(=O)NCc1cn(Cc2ccccc2)nn1
IC50 [1]: 12000 µg/mL (≈ 22100 µM)

C[C@@H]1[C@H](O)[C@@H](C)/C=C/C=C/C=C/C=C/C=C/C=C/C=C/[C@H](O[C@@H]2O[C@H](C)[C@@H](O)[C@H](N)[C@@H]2O)C[C@@H]2O[C@](O)(C[C@@H](O)C[C@@H](O)[C@H](O)CC[C@@H](O)C[C@@H](O)CC(=O)O[C@H]1C)C[C@H](O)[C@H]2C(=O)O [AMPHOTERICIN B]
inhibition zone (IZ) [2]: > 26 mm and 26 mm | diameter of the inhibition zone (DIZ) (Aspergillus niger): 22 mm | inhibition zone (IZ) (Aspergillus niger): 22 mm

CC(=O)OC[C@H]1O[C@H](OCC(=O)NCc2cn(Cc3ccccc3)nn2)[C@H](O)[C@@H](OC(C)=O)[C@@H]1OC(C)=O
IC50 [1]: 69 µg/mL (≈ 129 µM)

C=CCNC(=O)CO[C@H]1O[C@H](COC(C)=O)C=C(OC(C)=O)/C1=C\C(=O)OCC
IC50 [1]: 352 µg/mL (≈ 856 µM)

C=CCCCCn1cc(CNC(=O)CO[C@H]2O[C@H](COC(C)=O)[C@H](OC(C)=O)[C@H](OC(C)=O)[C@H]2O)nn1
IC50 [1]: 63 µg/mL (≈ 120 µM)

O=C(CO[C@@H]1O[C@H](CO)[C@@H](O)[C@H](O)[C@H]1O)NCc1cn(Cc2ccccc2)nn1
IC50 [1]: 426 µg/mL (≈ 1040 µM)

C#CCNC(=O)CO[C@H]1O[C@H](COC(C)=O)C=C(OC(C)=O)/C1=C\C(=O)OCC
IC50 [1]: 257 µg/mL (≈ 628 µM) | diameter of the inhibition zone (DIZ) (Staphylococcus aureus): <12 mm | diameter of the inhibition zone (DIZ) (Salmonella enteritidis): <12 mm | inhibition zone (IZ) [2]: < 12 mm | diameter of the inhibition zone (DIZ) (Enterococcus faecalis): 24 mm | inhibition zone (IZ) (Enterococcus faecalis): 24 mm | diameter of the inhibition zone (DIZ) (Bacillus cereus): <12 mm | diameter of the inhibition zone (DIZ) (Listeria monocytogenes): <12 mm | diameter of the inhibition zone (DIZ) (Aspergillus niger): <12 mm | diameter of the inhibition zone (DIZ) (Bacillus subtilis): <12 mm

C[S+](C)[O-] [DIMETHYL SULFOXIDE]
IC50 [1]: 199 µg/mL (≈ 2550 µM)

OO [HYDROGEN PEROXIDE]
IC50 [1]: 2 µg/mL (≈ 58.8 µM)

CCCCCCCCCCCCNC(=O)CO[C@H]1O[C@H](COC(C)=O)C=C(OC(C)=O)/C1=C\C(=O)OCC
IC50 [1]: 76 µg/mL (≈ 141 µM) | diameter of the inhibition zone (DIZ) (Staphylococcus aureus): 20 mm | inhibition zone (IZ) (Staphylococcus aureus): 20 mm | diameter of the inhibition zone (DIZ) (Salmonella enteritidis): <12 mm | inhibition zone (IZ) [2]: 12 mm | diameter of the inhibition zone (DIZ) (Enterococcus faecalis): 22 mm | inhibition zone (IZ) (Enterococcus faecalis): 22 mm | diameter of the inhibition zone (DIZ) (Bacillus cereus): <12 mm | diameter of the inhibition zone (DIZ) (Listeria monocytogenes): <12 mm | diameter of the inhibition zone (DIZ) (Aspergillus niger): <12 mm | diameter of the inhibition zone (DIZ) (Bacillus subtilis): 12 mm | inhibition zone (IZ) (Bacillus subtilis): 12 mm

O=C(CO[C@H]1O[C@H](CO)[C@@H](O)[C@H](O)[C@H]1O)NCc1cn(Cc2ccccc2)nn1
IC50 [1]: 193 µg/mL (≈ 473 µM)

C=CCCCCn1cc(CN(CC=C)C(=O)CO[C@H]2O[C@H](COCC=C)[C@H](OCC=C)[C@H](O)[C@H]2OCC=C)nn1
IC50 [1]: 1190 µg/mL (≈ 2120 µM)

CCCCCCCCCCCCNC(=O)CO[C@H]1O[C@H](COC(C)=O)C=C(OC(C)=O)C1=O
IC50 [1]: 136 µg/mL (≈ 290 µM) | diameter of the inhibition zone (DIZ) (Staphylococcus aureus): 17 mm | inhibition zone (IZ) (Staphylococcus aureus): 17 mm | diameter of the inhibition zone (DIZ) (Salmonella enteritidis): <12 mm | inhibition zone (IZ) [2]: > 26 mm and 30 mm | diameter of the inhibition zone (DIZ) (Enterococcus faecalis): 24 mm | inhibition zone (IZ) (Enterococcus faecalis): 24 mm | diameter of the inhibition zone (DIZ) (Bacillus cereus): 39 mm | inhibition zone (IZ) (Bacillus cereus): >=26 mm | diameter of the inhibition zone (DIZ) (Listeria monocytogenes): 17 mm | inhibition zone (IZ) (Listeria monocytogenes): 17 mm | diameter of the inhibition zone (DIZ) (Aspergillus niger): 12 mm | inhibition zone (IZ) (Aspergillus niger): 12 mm | diameter of the inhibition zone (DIZ) (Bacillus subtilis): 40 mm | inhibition zone (IZ) (Bacillus subtilis): >=26 mm

CC(=O)OC[C@H]1O[C@@H](OCC(=O)NCc2cn(Cc3ccccc3)nn2)[C@H](O)[C@@H](OC(C)=O)[C@@H]1OC(C)=O
IC50 [1]: 505 µg/mL (≈ 945 µM)
